Reference: ChEMBL document CHEMBL3992538, “Hybrids of thienopyrimidinones and thiouracils as anti-tubercular agents: SAR and docking studies” (Eur J Med Chem, 2017)
In brackets after ≈: the same amount, converted by molar mass.

Assays:
[1] = Selectivity index, ratio of GI50 for human PANC1 cells to MIC for dormant stage of Mycobacterium tuberculosis H37Ra ATCC 25177 infected in human THP1 cells; format: toxicity, cell-based; conditions: PANC-1 cells, read-out: Selectivity Index
Outline: (§1)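 Selectivity index is the cytotoxic GI50 against the named human cell line divided by the antimycobacterial value. Activity counted as specific when SI >10.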

[2] = Selectivity index, ratio of GI50 for human HeLa cells to MIC for active stage of Mycobacterium tuberculosis H37Ra ATCC 25177; format: toxicity, cell-based; conditions: read-out: Selectivity Index; outline: as §1
[3] = Selectivity index, ratio of GI50 for human HeLa cells to MIC for active stage of Mycobacterium tuberculosis H37Ra ATCC 25177 infected in human THP1 cells; format: toxicity, cell-based; conditions: read-out: Selectivity Index; outline: as §1
[4] = Selectivity index, ratio of GI50 for human HeLa cells to MIC for dormant stage of Mycobacterium tuberculosis H37Ra ATCC 25177 infected in human THP1 cells; format: toxicity, cell-based; conditions: read-out: Selectivity Index; outline: as §1
[5] = Cytotoxicity against human PANC1 cells assessed as growth inhibition by MTT assay; format: cell-based; conditions: PANC-1 cells
Outline: (§2)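 MTT assay in duplicate on THP-1 leukaemia, A549 lung adenocarcinoma, PANC-1 pancreatic adenocarcinoma and HeLa cervical carcinoma cells, all obtained from ECCC.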

[6] = system: Mycobacterium tuberculosis; test: Antitubercular activity against dormant stage of Mycobacterium tuberculosis H37Ra ATCC 25177 infected in human THP1 cells after 12 days by nitrate reductase assay; format: functional; conditions: H37Ra ATCC 25177, 288 h
Outline: (§3)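 Ex vivo test of H37Ra in THP-1 cells by nitrate reductase assay, absorbance read at 540 nm. Active stage incubated 8 days and dormant stage 12 days. H37Ra (ATCC 25177) grown in M. pheli medium to OD 1.0 and subcultured once from -70°C stock.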

[7] = Selectivity index, ratio of GI50 for human A549 cells to MIC for active stage of Mycobacterium tuberculosis H37Ra ATCC 25177; format: toxicity; conditions: read-out: Selectivity Index; outline: as §1
[8] = Cytotoxicity against human THP1 cells assessed as growth inhibition by MTT assay; format: cell-based; conditions: THP-1 cells; outline: as §2
[9] = Selectivity index, ratio of GI50 for human A549 cells to MIC for dormant stage of Mycobacterium tuberculosis H37Ra ATCC 25177; format: toxicity; conditions: read-out: Selectivity Index; outline: as §1
[10] = system: Mycobacterium tuberculosis; test: Antitubercular activity against dormant stage of Mycobacterium tuberculosis H37Ra ATCC 25177 after 12 days by XTT reduction menadione assay; format: functional; conditions: H37Ra ATCC 25177, 288 h
Outline: (§4)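 M. tuberculosis H37Ra (ATCC 25177), grown to log phase (OD 1.0) in M. pheli medium from -70°C stock, subcultured once before inoculation. Incubation 8 days (active) or 12 days (dormant). XRMA read-out as absorbance at 470 nm.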

[11] = Selectivity index, ratio of GI50 for human HeLa cells to MIC for dormant stage of Mycobacterium tuberculosis H37Ra ATCC 25177; format: toxicity, cell-based; conditions: read-out: Selectivity Index; outline: as §1
[12] = Selectivity index, ratio of GI50 for human PANC1 cells to MIC for dormant stage of Mycobacterium tuberculosis H37Ra ATCC 25177; format: toxicity; conditions: PANC-1 cells, read-out: Selectivity Index; outline: as §1
[13] = Selectivity index, ratio of GI50 for human PANC1 cells to MIC for active stage of Mycobacterium tuberculosis H37Ra ATCC 25177; format: toxicity; conditions: PANC-1 cells, read-out: Selectivity Index; outline: as §1
[14] = system: Mycobacterium tuberculosis; test: Antitubercular activity against active stage of Mycobacterium tuberculosis H37Ra ATCC 25177 infected in human THP1 cells after 8 days by nitrate reductase assay; format: functional; conditions: H37Ra ATCC 25177, 192 h; outline: as §3
[15] = Cytotoxicity against human HeLa cells assessed as growth inhibition by MTT assay; format: cell-based; outline: as §2
[16] = Selectivity index, ratio of GI50 for human PANC1 cells to MIC for active stage of Mycobacterium tuberculosis H37Ra ATCC 25177 infected in human THP1 cells; format: toxicity, cell-based; conditions: PANC-1 cells, read-out: Selectivity Index; outline: as §1
[17] = Selectivity index, ratio of GI50 for human A549 cells to MIC for dormant stage of Mycobacterium tuberculosis H37Ra ATCC 25177 infected in human THP1 cells; format: toxicity, cell-based; conditions: read-out: Selectivity Index; outline: as §1
[18] = Selectivity index, ratio of GI50 for human A549 cells to MIC for active stage of Mycobacterium tuberculosis H37Ra ATCC 25177 infected in human THP1 cells; format: toxicity, cell-based; conditions: read-out: Selectivity Index; outline: as §1
[19] = system: Mycobacterium tuberculosis; test: Antitubercular activity against active stage of Mycobacterium tuberculosis H37Ra ATCC 25177 after 8 days by XTT reduction menadione assay; format: functional; conditions: H37Ra ATCC 25177, 192 h; outline: as §4
[20] = Cytotoxicity against human A549 cells assessed as growth inhibition by MTT assay; format: cell-based; outline: as §2

Row | SMILES | selectivity ratio [1] | selectivity ratio [2] | selectivity ratio [3] | selectivity ratio [4] | GI50 [5] [µg/mL] | MIC [6] [µg/mL] | selectivity ratio [7] | GI50 [8] [µg/mL] | selectivity ratio [9] | MIC [10] [µg/mL] | selectivity ratio [11] | selectivity ratio [12] | selectivity ratio [13] | MIC [14] [µg/mL] | GI50 [15] [µg/mL] | selectivity ratio [16] | selectivity ratio [17] | selectivity ratio [18] | MIC [19] [µg/mL] | GI50 [20] [µg/mL]
1 | COc1cc(-c2nc(SCCCn3cnc4sc5c(c4c3=O)CCCC5)[nH]c(=O)c2C#N)cc(OC)c1OC | 2 | 2 | 2 | 2 | 52.8 (≈ 93.3 µM) | 26.1 (≈ 46.1 µM) | 4 | 97.6 (≈ 173 µM) | 4 | 23.4 (≈ 41.4 µM) | 2 | 2 | 2 | 28.8 (≈ 50.9 µM) | 55.7 (≈ 98.5 µM) | 2 | 3 | 3 | 25.4 (≈ 44.9 µM) | 91.4 (≈ 162 µM)
2 | CCCCCc1cc2c(=O)n(CCCSc3nc(-c4cc(OC)c(OC)c(OC)c4)c(C#N)c(=O)[nH]3)cnc2s1 | > 7 | 3 | 3 | 8 | 72.8 (≈ 125 µM) | 9.8 (≈ 16.8 µM) | > 3 | > 100 | > 8 | 12.3 (≈ 21.1 µM) | 6 | > 6 | > 2 | > 30 | 75.8 (≈ 130 µM) | > 2 | > 10 | > 3 | > 30 | > 100
3 | CCCCCCc1cc2c(=O)n(CCCSc3nc(-c4cc(OC)c(OC)c(OC)c4)c(C#N)c(=O)[nH]3)cnc2s1 | 4 | 2 | 2 | 9 | 28.1 (≈ 47.2 µM) | 7.1 (≈ 11.9 µM) | 3 | 54.3 (≈ 91.1 µM) | 10 | 8.7 (≈ 14.6 µM) | 8 | 3 | 1 | > 30 | 67 (≈ 112 µM) | 1 | 13 | < 3 | > 30 | 90.2 (≈ 151 µM)
4 | CCCCCCCc1cc2c(=O)n(CCCSc3nc(-c4cc(OC)c(OC)c(OC)c4)c(C#N)c(=O)[nH]3)cnc2s1 | > 14 | 3 | 3 | 11 | > 100 | 6.91 (≈ 11.3 µM) | 3 | 68.2 (≈ 112 µM) | 12 | 7.6 (≈ 12.5 µM) | 10 | > 13 | 3 | > 30 | 76.1 (≈ 125 µM) | 3 | 13 | < 3 | > 30 | 90.5 (≈ 148 µM)
5 | CCCc1cc2c(=O)n(CCCSc3nc(-c4cc(OC)c(OC)c(OC)c4)c(C#N)c(=O)[nH]3)cnc2s1 | > 8 | 2 | 2 | 4 | > 100 | 11.9 (≈ 21.5 µM) | > 3 | > 100 | > 5 | 19.1 (≈ 34.5 µM) | 3 | > 5 | > 3 | > 30 | 52.5 (≈ 94.8 µM) | > 3 | > 8 | > 3 | > 30 | > 100
